Sampled rows, rich in hits. Any-hit rate of the full collection: about 3.3%.
mABHD4 FP: ABHD4 inhibitors, primary screen, biochemical, fluorescence polarization, mouse | (Lyso)-N-acylphosphatidylethanolamine lipase (Mus musculus), Q8VD66 | purified mABHD4, FP-Rh probe fluorescence polarization | inhibition, % at 8.92 µM | actives 0.54% (n = 370,000) | AID 720543, 2013;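 active = inhibition exceeding the mean over every tested compound plus 3 SD, cut at about 30% in these data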;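 also: 0% = plate median of compound wells and 100% = S159A mutant with DMSO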
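Test system: mouse ABHD4 enzyme, wild type. Reagent: FP-Rh fluorescent activity-based probe, added after compound pre-incubation. Timing: pre-incubation 45 min, probe exposure 60 min, at 25 °C. Technique: FP readout, ex 525 nm / em 598 nm. Benchmarks: high control S159A mutant with DMSO, low control median of compound wells.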
PRMT1 inh: PRMT1 methyltransferase inhibitors, primary screen, biochemical, fluorescence polarization; actives 1.3% (n = 370,000); Protein arginine N-methyltransferase 1 (Homo sapiens), Q99873; recombinant PRMT1, activity-based probe fluorescence polarization; inhibition, % at 2.79 µM;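 active = inhibition above about 21% made by adding two undisclosed values, limit read from the data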
TCR-CD3 inh: inhibitors of human TCR-CD3 interaction, primary screen, biochemical, fluorescence, TAMRA-labeled TCR probe; T-cell receptor (TCR); inhibition, % at 9.4 µM; actives 0.37% (n = 360,000); AID 651800, 2012;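 also: recombinant mutant TCR 2C K166C tagged with TAMRA read by polarization; 0% = receptor in buffer alone and 100% = receptor with positive control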
SIAE primary: human SIAE inhibitors, primary screen, biochemical, fluorescence polarization, FP-Rh probe, 1536-well HTS | Sialate O-acetylesterase (Homo sapiens), Q9HAT2 | SIAE FP-Rh probe binding | inhibition, % at 9.66 µM | actives 0.69% (n = 370,000) | AID 1053197, 2014;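 active = inhibition above a cutoff: mean of compounds within the control limits plus 3 SD of those, cut at about 17% in these data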;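 also: 0% = plate median of compound wells and 100% = probe without SIAE protein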
Target sequence (Q9HAT2 whole entry, looked up): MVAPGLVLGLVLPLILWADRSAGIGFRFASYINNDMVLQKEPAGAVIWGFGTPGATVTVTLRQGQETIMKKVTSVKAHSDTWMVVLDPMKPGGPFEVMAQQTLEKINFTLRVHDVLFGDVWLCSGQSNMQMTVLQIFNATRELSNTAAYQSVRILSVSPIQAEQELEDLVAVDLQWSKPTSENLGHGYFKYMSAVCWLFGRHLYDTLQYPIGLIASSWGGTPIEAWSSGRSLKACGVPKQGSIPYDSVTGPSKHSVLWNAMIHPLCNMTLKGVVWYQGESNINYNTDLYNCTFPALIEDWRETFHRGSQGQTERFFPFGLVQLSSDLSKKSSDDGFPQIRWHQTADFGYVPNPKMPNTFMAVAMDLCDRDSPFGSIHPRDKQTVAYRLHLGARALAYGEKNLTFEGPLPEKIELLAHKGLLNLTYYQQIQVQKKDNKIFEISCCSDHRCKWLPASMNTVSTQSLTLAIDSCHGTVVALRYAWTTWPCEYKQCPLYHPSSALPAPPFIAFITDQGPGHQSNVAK
rCAG binder: binders of r(CAG) RNA repeats, primary screen, biochemical, fluorescence; r(CAG) RNA repeat, TO-PRO-1 dye displacement fluorescence; inhibition, % at 3 µM; actives 1.3% (n = 370,000); AID 651821, 2012;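 active = inhibition above the plate cutoff, the mean of all test compounds on that plate plus 3 SD, cut at about 35% in these data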;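 also: 0% = DMSO alone and 100% = 100 µM mitoxantrone as full dye displacement; higher means more dye released from RNA so lower well fluorescence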
BSA TAMRA ctr: compounds interfering with TAMRA-BSA probe, counter-screen for TCR-CD3 interaction inhibitor project, biochemical, fluorescence, TAMRA-labeled BSA; shares compounds with TCR-CD3 inh; TAMRA-labeled BSA probe fluorescence counterscreen; inhibition, % at 9.4 µM; actives 10% (n = 1,200); in the data active = inhibition above about 23%;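 also: 0% = buffer low control and 100% = reference high control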
TCR-CD3 inh conf: TCR-CD3 interaction inhibitors, retest, confirmation, biochemical, fluorescence, TAMRA-labeled TCR probe. actives 48% (n = 1,200). AID 652036, 2013. shares compounds with TCR-CD3 inh. inhibition, % at 9.4 µM. TAMRA-labeled TCR probe fluorescence binding assay
* = called active by the depositor. Rule as the data show it, unless noted: active = inhibition above about 19%; inactive = the rest.

Results for Cc1nnsc1C(=O)N/N=C/c1ccc2ccccc2c1O ?
mABHD4 FP: 5.4; PRMT1 inh: 15.3; TCR-CD3 inh: 41.0*; SIAE primary: 5.7; rCAG binder: 4.3; BSA TAMRA ctr: -23.1; TCR-CD3 inh conf: 29.0*

Results for COc1cc(OC)cc(C(=O)NNC(=O)c2cc3ccccc3cc2O)c1 ?
mABHD4 FP: -8.4; PRMT1 inh: -1.3; TCR-CD3 inh: 25.9*; SIAE primary: 9.8; rCAG binder: 29.8; BSA TAMRA ctr: -11.2; TCR-CD3 inh conf: 18.7

Results for CC(=O)NC1CCCCN(Cc2cccc(F)c2)C1=O (stereo unspecified) ?
mABHD4 FP: 4.9; PRMT1 inh: -2.8; SIAE primary: 2.8; rCAG binder: -1.0

Results for CC(Cl)C(=O)N1CCC(C(=O)NCC2COc3ccccc3O2)CC1 (stereo unspecified) ?
mABHD4 FP: 3.4; PRMT1 inh: 9.4; SIAE primary: -2.3; rCAG binder: 3.2

How did Cc1ccc(C(=O)NNC(=O)c2ccc3ccccc3c2O)cc1 do in these assays?
mABHD4 FP: 10.7; PRMT1 inh: 5.9; TCR-CD3 inh: 43.1*; SIAE primary: -1.7; rCAG binder: 12.3; BSA TAMRA ctr: -6.0; TCR-CD3 inh conf: 34.3*

How did Cc1cc(/C=C2\SC(=O)NC2=O)c(C)n1-c1ccc(N(C)C)cc1 do in these assays?
mABHD4 FP: 6.9; PRMT1 inh: 5.6; TCR-CD3 inh: 27.4*; SIAE primary: 10.2; rCAG binder: 21.3; BSA TAMRA ctr: 2.2; TCR-CD3 inh conf: 3.8

Results for COC(=O)CCC1NC(=O)C(Cc2c[nH]c3ccccc23)NC(=O)C2CC(=O)OC(C)C(NC(=O)C(C)NC(=O)C3CCCN3C(=O)C3CCCN3C(=O)C(C)NC(C)=O)C(=O)NC(CC(C)C)C(=O)NC(CCCCNC(=O)CCC(C(=O)NC(Cc3ccc(O)cc3)C(=O)O)NC1=O)C(=O)NC(Cc1c[nH]c3ccccc13)C(=O)N1CCCC1C(=O)NC(CO)C(=O)N2 (stereo unspecified) ?
mABHD4 FP: 5.9; PRMT1 inh: -2.9; SIAE primary: 7.3; rCAG binder: 27.2

Results for O=C(NNC(=O)c1ccc2ccccc2c1O)NC1CCCCC1 ?
mABHD4 FP: 5.7; PRMT1 inh: 4.1; TCR-CD3 inh: 20.4*; SIAE primary: 16.9; rCAG binder: 5.9; BSA TAMRA ctr: -6.5; TCR-CD3 inh conf: 20.9*

Results for C/C=C(/C)C(=O)Nc1cccc(C2=NOC3(C2)C[C@H](C(N)=O)N(C(=O)c2ccccc2)C3)c1 (stereo partly specified) ?
mABHD4 FP: 4.3; PRMT1 inh: 1.9; TCR-CD3 inh: 3.0; SIAE primary: 5.1; rCAG binder: 1.6

What do the screens show for `O=Nc1[nH]c(=O)c(/C=C(\O)c2ccccc2)nc1NO`?
mABHD4 FP: 5.7; PRMT1 inh: 1.3; TCR-CD3 inh: 29.7*; SIAE primary: 5.6; rCAG binder: 8.6; BSA TAMRA ctr: 7.1; TCR-CD3 inh conf: 35.8*

How did NS(=O)(=O)c1ccc(NC(=O)/C=C/c2cn(-c3ccccc3)nc2-c2cccc(Cl)c2)cc1 do in these assays?
mABHD4 FP: -45.5; PRMT1 inh: -5.7; TCR-CD3 inh: 24.4*; SIAE primary: -230.3; rCAG binder: 18.1; BSA TAMRA ctr: 16.8; TCR-CD3 inh conf: 26.9*

Results for COc1cc(C)ccc1C(=O)N1CCC(Oc2cccnc2)CC1 ?
mABHD4 FP: 8.1; PRMT1 inh: 0.8; SIAE primary: 4.5; rCAG binder: -2.0

Results for O=C(CN1C(=O)S/C(=C\c2ccccc2)C1=O)NNC(=O)c1ccccc1O ?
mABHD4 FP: 8.2; PRMT1 inh: 8.1; TCR-CD3 inh: 44.1*; SIAE primary: -5.7; rCAG binder: 28.0; BSA TAMRA ctr: -9.3; TCR-CD3 inh conf: 53.2*

How did Cn1cccc1C(=O)N1CCN(S(=O)(=O)c2cccs2)CC1 do in these assays?
mABHD4 FP: 3.1; PRMT1 inh: 4.6; SIAE primary: -0.6; rCAG binder: 4.3

How did COc1ccccc1OCC(=O)N/N=C/c1c(O)ccc2ccccc12 do in these assays?
mABHD4 FP: 21.1; PRMT1 inh: 5.9; TCR-CD3 inh: 19.6*; SIAE primary: 4.7; rCAG binder: 9.7; BSA TAMRA ctr: -9.1; TCR-CD3 inh conf: 18.5

How did CC(=O)c1ccc(NC(=O)Nc2ccc3c(c2)N(C)C(=O)CS3)cc1 do in these assays?
mABHD4 FP: -8.5; PRMT1 inh: -1.8; TCR-CD3 inh: -0.7; SIAE primary: -1.3; rCAG binder: 12.3

How did Cc1cccc(S(=O)(=O)NC(=O)C2(C)CCN2C(=O)CCc2ccccc2)c1 (stereo unspecified) do in these assays?
mABHD4 FP: 7.2; PRMT1 inh: -1.2; TCR-CD3 inh: -0.8; SIAE primary: -3.8; rCAG binder: 5.0

How did O=C(N/N=C/c1cccc([N+](=O)[O-])c1O)C(O)(c1ccccc1)c1ccccc1 do in these assays?
mABHD4 FP: 12.3; PRMT1 inh: 4.2; TCR-CD3 inh: 27.9*; SIAE primary: 1.1; rCAG binder: 20.4; BSA TAMRA ctr: -11.7; TCR-CD3 inh conf: 26.2*

Results for O=C(NC1CCCCN(Cc2cccc(F)c2)C1=O)c1ccc(-c2ccccc2)cc1 (stereo unspecified) ?
mABHD4 FP: -13.3; PRMT1 inh: 3.1; SIAE primary: -4.2; rCAG binder: 5.5

How did Cc1[nH]c2ccccc2c1/C=N/NC(=O)c1ccccc1 do in these assays?
mABHD4 FP: -1.6; PRMT1 inh: -0.2; TCR-CD3 inh: -5.4; SIAE primary: 2.9; rCAG binder: 2.3

Results for Cn1cccc1CC(=O)NNC(=S)NC(=O)c1ccccc1Br ?
mABHD4 FP: 9.8; PRMT1 inh: 3.4; TCR-CD3 inh: 28.0*; SIAE primary: 3.5; rCAG binder: 7.2; BSA TAMRA ctr: -3.8; TCR-CD3 inh conf: 16.4

What do the screens show for `Cc1nc2ccccc2c(=O)n1/N=C/c1c(O)ccc2ccccc12`?
mABHD4 FP: 4.5; PRMT1 inh: 1.1; TCR-CD3 inh: 23.6*; SIAE primary: 4.4; rCAG binder: 1.9; BSA TAMRA ctr: -8.8; TCR-CD3 inh conf: 7.9

What do the screens show for `CCN(CC)S(=O)(=O)c1cccc(C(=O)N/N=C(\C)c2ccc(O)cc2O)c1`?
mABHD4 FP: 20.6; PRMT1 inh: 2.3; TCR-CD3 inh: 41.2*; SIAE primary: 11.2; rCAG binder: 20.6; BSA TAMRA ctr: -19.3; TCR-CD3 inh conf: 44.4*
